Measurements: ChEMBL document CHEMBL5532704, “Exploiting thiol-functionalized benzosiloxaboroles for achieving diverse substitution patterns - synthesis, characterization and biological evaluation of promising antibacterial agents” (RSC Med Chem, 2024)

Experiments:
Enterococcus faecium [1] = assay: Antibacterial activity against Enterococcus faecium ATCC 6057 assessed as inhibition of microbial growth by broth-microdilution method; assay type: functional
Summary of the method: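 Stocks were kept at −80 °C and subcultured twice on tryptic soy agar (24–48 h, 30 °C). MIC came from CLSI broth microdilution in Mueller–Hinton II broth, using agents dissolved in DMSO. The top tested concentration was lowered to 200, 100 or 50 µg mL⁻¹ for agents that precipitated in the medium above those levels.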

Enterococcus faecalis = assay: Antibacterial activity against Enterococcus faecalis ATCC 29212 assessed as diameter of inhibition zone by CLSI based disc-diffusion method; assay type: functional
Summary of the method: (§1)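 Strains were stored at −80 °C, then subcultured twice on tryptic soy agar for 24–48 h at 30 °C before the disc-diffusion test. The result was recorded as the inhibition-zone diameter.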

Staphylococcus aureus [2] = assay: Antibacterial activity against methicillin-resistant Staphylococcus aureus ATCC 43300 assessed as diameter of inhibition zone by CLSI based disc-diffusion method; assay type: functional
Summary of the method: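 Disc-diffusion on standard strain subcultured twice on tryptic soy agar (24–48 h, 30 °C) after storage at −80 °C; inhibition zone diameter read; linezolid disc (0.03 mg) as reference.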

Enterococcus faecium [3] = assay: Antibacterial activity against Enterococcus faecium ATCC 6057 assessed as diameter of inhibition zone by CLSI based disc-diffusion method; assay type: functional; summary of the method: as §1
Staphylococcus aureus [4] = assay: Bactericidal activity against methicillin-resistant Staphylococcus aureus NMI 1712 K assessed as inhibition of microbial growth by CLSI based microdilution method; assay type: functional
[5] = Selectivity ratio of IC50 for cytotoxicity against human MRC5 cells assessed as inhibition of cell growth to MIC for antibacterial activity against methicillin-resistant Staphylococcus aureus NMI 2541 K assessed as inhibition of microbial growth by broth-microdilution method; assay type: toxicity, cell-based
[6] = Selectivity ratio of IC50 for cytotoxicity against human MRC5 cells assessed as inhibition of cell growth to MIC for antibacterial activity against methicillin-resistant Staphylococcus aureus NMI 1712 K assessed as inhibition of microbial growth by broth-microdilution method; assay type: toxicity, cell-based
[7] = Selectivity ratio of IC50 for cytotoxicity against human MRC5 cells assessed as inhibition of cell growth to MIC for antibacterial activity against methicillin-resistant Staphylococcus aureus NMI 1991 K assessed as inhibition of microbial growth by broth-microdilution method; assay type: toxicity, cell-based
[8] = Selectivity ratio of IC50 for cytotoxicity against human MRC5 cells assessed as inhibition of cell growth to MIC for antibacterial activity against methicillin-resistant Staphylococcus aureus ATCC 43300 assessed as inhibition of microbial growth; assay type: toxicity, cell-based
[9] = Selectivity ratio of IC50 for cytotoxicity against human MRC5 cells assessed as inhibition of cell growth to MIC for antibacterial activity against methicillin-resistant Staphylococcus aureus NMI 664 K assessed as inhibition of microbial growth by broth-microdilution method; assay type: toxicity, cell-based
Bacillus subtilis = assay: Antibacterial activity against Bacillus subtilis ATCC 6633 assessed as diameter of inhibition zone by CLSI based disc-diffusion method; assay type: functional; summary of the method: as §1
[10] = Selectivity ratio of IC50 for cytotoxicity against human MRC5 cells assessed as inhibition of cell growth to MIC for antibacterial activity against methicillin-resistant Staphylococcus aureus NMI 1576 K assessed as inhibition of microbial growth by broth-microdilution method; assay type: toxicity, cell-based
Escherichia coli = assay: Antibacterial activity against Escherichia coli ATCC 25922 assessed as inhibition of cell growth by broth-microdilution method; assay type: functional
Summary of the method: (§2)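 Strains were held at −80 °C and subcultured twice on tryptic soy agar for 24–48 h at 30 °C. MIC was read by CLSI broth microdilution in Mueller–Hinton II broth, with and without the efflux-pump inhibitor PAβN (20 µg mL⁻¹). Both sets contained 1 mM MgSO₄. A ≥4-fold MIC drop with PAβN was taken as significant.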

Acinetobacter baumannii = assay: Antibacterial activity against Acinetobacter baumannii ATCC 19606 assessed as inhibition of cell growth by broth-microdilution method; assay type: functional; summary of the method: as §2
[11] = system: Stenotrophomonas maltophilia; assay: Antibacterial activity against Stenotrophomonas maltophilia ATCC 12714 assessed as inhibition of cell growth by broth-microdilution method; assay type: functional; summary of the method: as §2
Klebsiella pneumoniae = assay: Antibacterial activity against Klebsiella pneumoniae ATCC 13883 assessed as inhibition of cell growth by broth-microdilution method; assay type: functional; summary of the method: as §2
Proteus mirabilis = assay: Antibacterial activity against Proteus mirabilis ATCC 12453 assessed as inhibition of cell growth by broth-microdilution method; assay type: functional; summary of the method: as §2
Enterobacter cloacae = assay: Antibacterial activity against Enterobacter cloacae DSM 6234 assessed as inhibition of cell growth by broth-microdilution method; assay type: functional; summary of the method: as §2
Burkholderia cepacia = assay: Antibacterial activity against Burkholderia cepacia ATCC 25416 assessed as inhibition of cell growth by broth-microdilution method; assay type: functional
Serratia marcescens = assay: Antibacterial activity against Serratia marcescens ATCC 13880 assessed as inhibition of cell growth by broth-microdilution method; assay type: functional; summary of the method: as §2
[12] = system: Stenotrophomonas maltophilia; assay: Antibacterial activity against Stenotrophomonas maltophilia ATCC 13637 assessed as inhibition of cell growth by broth-microdilution method; assay type: functional; summary of the method: as §2
Pseudomonas aeruginosa = assay: Antibacterial activity against Pseudomonas aeruginosa ATCC […] assessed as inhibition of cell growth by broth-microdilution method; assay type: functional; summary of the method: as §2
[13] = system: Staphylococcus epidermidis; assay: Antibacterial activity against Staphylococcus epidermidis ATCC 12228 assessed as diameter of inhibition zone by CLSI based disc-diffusion method; assay type: functional; summary of the method: as §1
Staphylococcus aureus [14] = assay: Bactericidal activity against methicillin-resistant Staphylococcus aureus NMI 2541 K assessed as inhibition of microbial growth by CLSI based microdilution method; assay type: functional

Compound | diameter of the inhibition zone (DIZ) (Enterococcus faecalis) | diameter of the inhibition zone (DIZ) (Staphylococcus aureus [2]) | diameter of the inhibition zone (DIZ) (Enterococcus faecium [3]) | selectivity ratio [5] | selectivity ratio [6] | selectivity ratio [7] | selectivity ratio [8] | selectivity ratio [9] | diameter of the inhibition zone (DIZ) (Bacillus subtilis) | selectivity ratio [10] | other results
CC(=O)CCSc1c(F)cc2c(c1F)[Si](C)(C)OB2O | 19 mm | 19 mm | 21 mm |  |  |  |  |  |  |  | MIC (Enterococcus faecium [1]): 12.5 µg/mL
C[Si]1(C)OB(O)c2cc(F)c(SCCC#N)c(F)c21 |  | 19 mm |  | 11.2 | 11.2 | 11.2 | 11.2 | 11.2 | 23 mm | 11.2 | MBC (Staphylococcus aureus [4]): 12.5 µg/mL
C[Si]1(C)OB(O)c2cc(F)c(SC3CC(=O)NC3=O)c(F)c21 (stereo not drawn) |  | 23 mm |  | 13.4 | 13.4 | 13.4 | 13.4 | 13.4 | 27 mm | 26.8 | MIC (Escherichia coli): > 25 µg/mL; MIC (Acinetobacter baumannii): > 25 µg/mL; MIC [11]: > 25 µg/mL; MIC (Klebsiella pneumoniae): > 25 µg/mL; MIC (Proteus mirabilis): > 25 µg/mL; MIC (Enterobacter cloacae): > 25 µg/mL; MIC (Burkholderia cepacia): > 25 µg/mL; MIC (Serratia marcescens): > 25 µg/mL; MIC [12]: > 25 µg/mL; MIC (Pseudomonas aeruginosa): > 25 µg/mL
CCOP(=O)(OCC)Sc1c(F)cc2c(c1F)[Si](C)(C)OB2O | 11 mm | 27 mm | 11 mm | > 32 | > 32 | > 32 | > 32 | > 32 | 24 mm | > 32 | diameter of the inhibition zone (DIZ) [13]: 20 mm; MBC (Staphylococcus aureus [14]): > 12.5 µg/mL
